Assay results from ChEMBL document CHEMBL1123555, “1,2-Bis(sulfonyl)hydrazines. 3. Effects of structural modification on antineoplastic activity” (1987).

Assays:
Mus musculus [1] = species on record: Mus musculus; experiment: Antitumor activity against B16 melanoma cells in mice, activity is expressed as optimal effective dose; format: functional
In short: (§1)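 Transplanted tumor in mice, given i.p. once daily for 6 consecutive days starting 24 h after implantation. Doses span 10-150 mg/kg per day as fine suspensions homogenized in a few drops of 20% aqueous Tween 80 and made up with isotonic saline. Groups of five; vehicle-injected tumor-bearing controls. %T/C = mean survival time treated/control × 100. Value is the daily dose giving maximum %T/C.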

[2] = Antitumor activity against mouse B16 melanoma cells, calculated as average change in body weight from onset to termination of therapy; format: functional
In short: (§2)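 Tumor-bearing mice in groups of five, dosed i.p. daily for 6 days from 24 h post-implantation with suspensions in Tween 80/isotonic saline at 10-150 mg/kg per day; vehicle controls run alongside. Mice weighed during the experiment. Average percent body-weight change from onset to termination of therapy was taken as the toxicity index, reported at the optimal-survival dose.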

L1210 = experiment: Antitumor activity against L1210 leukemia cells in mice, activity is expressed as optimal effective dose.; format: functional, Mus musculus; in short: as §1
[3] = Antitumor activity against B16 melanoma cells in mice, activity is expressed as average survival time of treated/control animals x 100.; format: functional, Mus musculus
In short: (§3)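 Compound given ip as a fine suspension (homogenized in drops of 20% aqueous Tween 80, made to volume with isotonic saline) at 10-150 mg/kg per day, once daily for 6 consecutive days starting 24 h after implantation. Vehicle-injected tumor-bearing controls were included. Read-out was survival time; body-weight change over therapy was the toxicity indicator.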

Mus musculus [4] = species on record: Mus musculus; experiment: Antitumor activity against L1210 leukemia cells in mice, activity is expressed as optimal effective dose; format: functional; in short: as §1
Mus musculus [5] = species on record: Mus musculus; experiment: Antitumor activity against B16 melanoma cells in mice. Activity is expressed as optimal effective dose.; format: functional; in short: as §1
Mus musculus [6] = species on record: Mus musculus; experiment: Antitumor activity against L1210 leukemia cells in mice calculated as average change in body weight from onset to termination of therapy; format: functional; in short: as §2
Mus musculus [7] = species on record: Mus musculus; experiment: Antitumor activity against L1210 leukemia cells in mice (activity expressed as average survival time of treated/control animals x 100); format: functional; in short: as §3
Mus musculus [8] = species on record: Mus musculus; experiment: Antitumor activity against B16 melanoma cells in mice, activity is expressed as optimal effective dose.; format: functional; in short: as §1
Mus musculus [9] = species on record: Mus musculus; experiment: Antitumor activity against L1210 leukemia cells in mice, activity is expressed as average survival time of treated/control animals x 100; format: functional; in short: as §3

Work on `Cc1ccc(S(=O)(=O)N(C)NS(=O)(=O)Cc2ccccc2)cc1` yielded a Dose (Mus musculus [1]) of 50 mg/kg, a Weight change [2] of -2.4% and a Dose (L1210) of 50 mg/kg. For the same compound, the T/C [3] was 172%.
`Cc1ccc(S(=O)(=O)N(C)NS(=O)(=O)c2ccc(Br)cc2)cc1` showed a Dose (Mus musculus [4]) of 50 mg/kg, a Weight change [2] of -5.1% and a Dose (Mus musculus [5]) of 150 mg/kg. The Weight change (Mus musculus [6]) was 5.6%.
`CN(NS(=O)(=O)c1ccc2ccccc2c1)S(=O)(=O)c1ccc2ccccc2c1` showed a Dose (Mus musculus [1]) of 100 mg/kg, a Dose (Mus musculus [4]) of 150 mg/kg and a Weight change [2] of 4.6%. For the same compound, the Weight change (Mus musculus [6]) was -3.3%.
For `CN(NS(=O)(=O)c1ccc(Br)cc1)S(=O)(=O)c1ccc(Br)cc1`, the Dose (Mus musculus [1]) was 50 mg/kg, the Dose (Mus musculus [4]) was 150 mg/kg and the Weight change [2] was -3.8%. It also gave a T/C [3] of 160% and a Weight change (Mus musculus [6]) of 1.7%.
Compound `CN(NS(=O)(=O)c1ccc2ccccc2c1)S(=O)(=O)c1ccc(Br)cc1` has a T/C (Mus musculus [7]) of 123%, a Dose (Mus musculus [1]) of 200 mg/kg and a Dose (Mus musculus [4]) of 100 mg/kg. It also gave a Weight change [2] of 3.7% and a Weight change (Mus musculus [6]) of 18.3%.
`CN(NS(C)(=O)=O)S(C)(=O)=O` gave a T/C (Mus musculus [7]) of 340%, a Dose (Mus musculus [1]) of 50 mg/kg and a Dose (Mus musculus [4]) of 25 mg/kg. For the same compound, the Weight change [2] was -7.9%, the T/C [3] was 278% and the Weight change (Mus musculus [6]) was -15.3%.
For `Cc1ccc(S(=O)(=O)NN(C)S(=O)(=O)c2ccc(Br)cc2)cc1`, the Dose (Mus musculus [4]) was 100 mg/kg.
`COc1ccc(S(=O)(=O)N(CCCl)NS(=O)(=O)c2ccccc2)cc1` gave a T/C (Mus musculus [7]) of 136%, a Dose (Mus musculus [4]) of 10 mg/kg and a Weight change [2] of -2.8%. It also gave a T/C [3] of 138%, a Dose (Mus musculus [5]) of 12.5 mg/kg and a Weight change (Mus musculus [6]) of 4.8%.
In the case of `CN(NS(=O)(=O)c1ccccc1)S(=O)(=O)c1ccc(Br)cc1`, the Dose (Mus musculus [8]) was 100 mg/kg, the Weight change [2] was 1.5% and the T/C [3] was 160%.
Compound `CN(NS(=O)(=O)c1ccc(Br)cc1)S(C)(=O)=O` has a T/C (Mus musculus [7]) of 191%, a Dose (Mus musculus [1]) of 100 mg/kg and a Dose (Mus musculus [4]) of 40 mg/kg. For the same compound, the Weight change [2] was -11.4%, the T/C [3] was 235% and the Weight change (Mus musculus [6]) was 6.3%.
In the case of `COc1ccc(S(=O)(=O)N(CCCl)NS(C)(=O)=O)cc1`, the Dose (Mus musculus [4]) was 10 mg/kg, the Weight change [2] was 3.8% and the T/C (Mus musculus [9]) was 214%. The T/C [3] was 184%, the Dose (Mus musculus [5]) was 10 mg/kg and the Weight change (Mus musculus [6]) was -10.9%.
Compound `COc1ccc(S(=O)(=O)NN(C)S(C)(=O)=O)cc1` has a T/C (Mus musculus [7]) of 221%, a Dose (Mus musculus [1]) of 60 mg/kg and a Weight change [2] of -11.9%. It also gave a Dose (L1210) of 60 mg/kg, a T/C [3] of 233% and a Weight change (Mus musculus [6]) of -13.7%.
`COc1ccc(S(=O)(=O)NN(C)S(=O)(=O)c2ccc(Br)cc2)cc1` showed a Dose (Mus musculus [1]) of 100 mg/kg, a Dose (Mus musculus [4]) of 100 mg/kg and a Weight change [2] of 1.3%. The Weight change (Mus musculus [6]) was 7.8%.
`COc1ccc(S(=O)(=O)N(C)NS(=O)(=O)c2ccccc2[N+](=O)[O-])cc1` gave a Dose (Mus musculus [1]) of 150 mg/kg, a Weight change [2] of 1.5% and a T/C [3] of 158%.
`COc1ccc(S(=O)(=O)N(C)NS(=O)(=O)c2ccc(Br)cc2)cc1` showed a Dose (Mus musculus [4]) of 100 mg/kg, a Weight change [2] of -0.1% and a Dose (Mus musculus [5]) of 100 mg/kg. For the same compound, the Weight change (Mus musculus [6]) was 3.4%.
